Assay results from different studies.
Each line is one published result; the experiments were not run side by side.

SMILES | target or system | test | system | setting | quantity | value
O=C(CO/N=c1\cc2n(-c3ccc(Cl)cc3)c3ccccc3nc-2cc1Nc1ccc(Cl)cc1)NCc1ccc(C(F)(F)F)cc1 | Mycobacterium avium | microbial growth | ATCC700898 |  | MIC | > 30 µM
Nc1nc(N)c(OCCCOc2ccccc2CCC(=O)O)c(C2CCNCC2)n1 | Mycobacterium avium | microbial growth, resazurin |  |  | MIC | 6.2 µg/mL
O/N=c1\cc2n(-c3ccc(Cl)cc3)c3ccccc3nc-2cc1Nc1ccc(Cl)cc1 | Mycobacterium avium | microbial growth |  | clinical isolate | MIC | > 30 µM
COc1cccc2c1C(=O)c1c(O)c3c(c(O)c1C2=O)C[C@@](O)(C(=O)CO)C[C@@H]3O[C@H]1C[C@H](N)[C@H](O)[C@H](C)O1 | NCI-H1975 | cell growth or viability, MTT |  | 72 h | IC50 | 0.34 µM
C[C@H](NC(=O)CO/N=c1\cc2n(-c3ccc(Cl)cc3)c3ccccc3nc-2cc1Nc1ccc(Cl)cc1)C(=O)OC(C)(C)C | Mycobacterium avium | microbial growth |  | clinical isolate | MIC | > 30 µM
O=C(c1ccc(Oc2ccc3cc(Br)ccc3c2Cl)c([N+](=O)[O-])c1)C(Cl)Cl | NCI-H1975 | cell growth or viability, MTT |  | 2.5 µM | inhibition | 85.4%
NCC[C@H](O)C(=O)N[C@@H]1C[C@H](N)[C@@H](O[C@H]2O[C@H](CN)[C@@H](O)[C@H](O)[C@H]2O)[C@H](O)[C@H]1O[C@H]1O[C@H](CO)[C@@H](O)[C@H](N)[C@H]1O | Mycobacterium avium | microbial growth, resazurin |  |  | MIC | 1.7 µg/mL
N#Cc1ccc(Oc2ccc(C(=O)C(Cl)Cl)cc2[N+](=O)[O-])cc1 | NCI-H1975 | cell growth or viability, MTT |  | 2.5 µM | inhibition | 96.8%
C=CC(=O)NC1CCN(c2ncc3ncnc(Nc4ccc(Oc5ccc6c(c5)ncn6C)c(C)c4)c3n2)CC1 | HCC1428 | cell growth or viability |  |  | EC50 | 7.04 µM
CO/N=c1\cc2n(-c3ccc(Cl)cc3)c3ccccc3nc-2cc1Nc1ccc(Cl)cc1 | Mycobacterium avium | microbial growth | ATCC700898 |  | MIC | 0.47 µM
CN(Cc1ccc(C(C)(C)C)cc1)Cc1cccc2ccccc12 | Trichophyton rubrum | microbial growth, disc diffusion | ATCC28188 | 0.064 µg/mL, 6 days | inhibition zone | ≥ 55 mm
O=C(c1ccc(Oc2ccc(Br)cc2)c([N+](=O)[O-])c1)C(Cl)Cl | NCI-H1975 | cell growth or viability, MTT |  | 2.5 µM | inhibition | 60.3%
CCOC(=O)CNC(=O)CO/N=c1\cc2n(-c3ccc(Cl)cc3)c3ccccc3nc-2cc1Nc1ccc(Cl)cc1 | Mycobacterium avium | microbial growth | ATCC700898 |  | MIC | 1.88 µM
O=C(c1ccc(Oc2ccc3oc(=O)ccc3c2)c([N+](=O)[O-])c1)C(Cl)Cl | NCI-H1975 | cell growth or viability, MTT |  | 2.5 µM | inhibition | 61.6%
CC(C)/N=c1\cc2n(-c3ccc(Cl)cc3)c3ccccc3nc-2cc1Nc1ccc(Cl)cc1 | Mycobacterium avium | microbial growth | ATCC700898 |  | MIC | 0.06 µM
CN(Cc1ccc(C2(C(F)(F)F)CC2)cc1)Cc1cccc2ccccc12 | Trichophyton rubrum | microbial growth, disc diffusion | ATCC28188 | 0.256 µg/mL, 6 days | inhibition zone | ≥ 55 mm
NCCCc1nc(N)nc(N)c1OCCCOc1ccccc1CCC(=O)O | Mycobacterium avium | microbial growth, resazurin |  |  | MIC | 12.9 µg/mL
O=C(c1ccc(Oc2cccc(-c3ccccc3)c2)c([N+](=O)[O-])c1)C(Cl)Cl | NCI-H1975 | cell growth or viability, MTT |  | 2.5 µM | inhibition | 98.1%
